Laboratory results published in the EternaBench riboswitch data.

Tested on: MS2 coat protein
Experiment: apparent Kd, MS2 coat protein; higher = weaker binding; RNA-MaP array; FMN 200 µM where present
In short: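 Green signal from SNAP-549-labelled MS2 coat protein was normalised to red-channel RNA signal and to the median Fmax of control clusters. The protein was titrated from 0.7 or 1.5 nM, doubling to 3 µM, without and then with constant ligand, over designs transcribed by stalled E. coli RNA polymerase on Illumina sequencing-chip clusters, in 100 mM Tris-HCl pH 7.5, 80 mM KCl, 4 mM MgCl2, BSA, DTT, yeast tRNA and Tween-20. The apparent Kd is the median of filtered per-cluster binding-curve fits.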

[1] = designed as: OFF switch for flavin mononucleotide, no ligand
[2] = ligand present: flavin mononucleotide, designed as: OFF switch for flavin mononucleotide
[3] = designed as: ON switch for flavin mononucleotide, no ligand
[4] = ligand present: flavin mononucleotide, designed as: ON switch for flavin mononucleotide

GGAUAGGACAGAGGAUAUACGUGCUAGAGAUACUUGCAAAAUUUCCUCACAUGAGGAUCACCCAUGUAGAAGGCUGUCCUAUCG
apparent Kd [1]: 0.056 µM | apparent Kd [2]: 0.489 µM

GGAUAGGACAGAGGAUAUACGUGCUAGAGAUAUUAGCAAAAUUUCCUCACAUGAGGAUCACCCAUGUAGAAGGCUGUCCUAUCG
apparent Kd [1]: 0.0194 µM | apparent Kd [2]: 0.328 µM

GGAUAGGACAGAGGAUAUACGUGCUAGAUAUACUAGCAAAAUUUCCUCACAUGAGGAUCACCCAUGUAGAAGGCUGUCCUAUCG
apparent Kd [1]: 0.0156 µM | apparent Kd [2]: 0.399 µM

GGAUAGGAGAGAGGAUAUACGUGCUAGAGAUACUAGCAAAAUUUCCUCACAUGAGGAUCACCCAUGUAGAAGGCUGUCCUAUCG
apparent Kd [1]: 0.0111 µM | apparent Kd [2]: 0.21 µM

GGAUCAUAUGUCAGGAUAUGCAGGUCCUUGGAUCUGCAGAAGGGACAUGAGGAUCACCCAUGUCAUGAAGAUCC
apparent Kd [1]: 0.0356 µM | apparent Kd [2]: 0.202 µM

GGAUCGAAUGUGAGGAUAUACCACUGGAUACAGUGGUAGAAGGCACAUGAGGAUCACCCAUGUCCUUACGAUCC
apparent Kd [1]: 0.0965 µM | apparent Kd [2]: 0.319 µM

GGAUCGAAUGUGAGGAUAUGCUGGUCCUUGGAUCAGCAGAAGGCACAUGAGGAUCACCCAUGUUUCCACGGUCC
apparent Kd [1]: 0.127 µM | apparent Kd [2]: 0.869 µM

GGAUCUUGGGUCAGGAUAUGCUGAUAGUUAUGUCAGCAGAAGGGACAUGAGGAUCACCCAUGUGCUCGGUUUUG
apparent Kd [1]: 0.0111 µM | apparent Kd [2]: 0.0197 µM

GGAUGAGAAACUCAUCCAAAUCGAACAUGAGGAUCACCCAUGUAGGAUAUGCUACUCAAAGAGUAGCAGAAGGACAUGUGCUUU
apparent Kd [1]: 0.035 µM | apparent Kd [2]: 0.232 µM

GGAUGAGAAACUCAUCCAAUUCGAACAUGAGGAUCACCCAUGUAGGAUAUGCUACUCAAAGAGUAGCAGAAGGACAUGUGCCUU
apparent Kd [1]: 0.025 µM | apparent Kd [2]: 0.189 µM

GGAUGAGCAAUAGGAUAUGCUGGUAUUGAAUGGGUAGAAGGAUUUCUAGUGGUAAAGACAUGAGGAUCACCCAUGUAGCGGCCC
apparent Kd [3]: 0.328 µM | apparent Kd [4]: 0.265 µM

GGAUGAUUAAUAGGAUAUUAUUUGUAAUUUGGUUAAGAAGGAUUAAUGAUUUAAACGACCUGUUACAUGAGGAUCACCCAUGUU
apparent Kd [3]: 0.0955 µM | apparent Kd [4]: 0.0741 µM

GGAUGUCAAAGACAUCCAUAACGAACAUGAGGAUCACCCAUGUAGGAUAUGCUACUCAAAGAGUAGCAGAAGGACAUGUGUCUU
apparent Kd [1]: 0.0303 µM | apparent Kd [2]: 0.15 µM

GGAUUACAAAUUUAUUUAAUUCACAUGAGGAUCACCCAUGUGUAGGAUAUGCUAGUUAAGUAAUAGCAGAAGGACAUGUGCCUU
apparent Kd [1]: 0.00882 µM | apparent Kd [2]: 0.00926 µM

GGAUUUGGUCCAAUUUCGGUGAGUAAGGAUAUGCAUGGCAUACAUGAGGAUCACCCAUGUUGUCGGCAGAAGGUGCCACAACGU
apparent Kd [3]: 0.0457 µM | apparent Kd [4]: 0.0163 µM

GGCAAGUCAGGAUAUGCGAAGUCAGGACACACACUGACGAAGCAGAAGGGACAUGAGGAUCACCCAUGUAAGCC
apparent Kd [1]: 0.0319 µM | apparent Kd [2]: 0.0199 µM

GGCAUGUGAGGAUAUCUGAUGUCUAACUUCGGUUAGACAUCAGAGAAGGCACAUGAGGAUCACCCAUGUCUGCC
apparent Kd [1]: 0.0684 µM | apparent Kd [2]: 0.0798 µM

GGCCCGCGCGUGAGGAUAUGCUGAUUCUAGGAUUAGCAGAAGGCACAUGAGGAUCACCCAUGUCCAACUUGUCU
apparent Kd [1]: 0.0286 µM | apparent Kd [2]: 0.0361 µM

GGCCGUAAUAAGGAUAUCACUAGCUUCGGCUAGUGAGAAGGUAUUACAUGAGGAUCACCCAUGUGGUCAGGCCA
apparent Kd [1]: 0.279 µM | apparent Kd [2]: 0.73 µM

GGCGAACAGGCUAACAUGAGGAUCACCCAUGUGGACUCAUGGUAGGAUAUGCUGUACAAAGUACAGCAGAAGGGCCGGUGAGCC
apparent Kd [3]: 0.139 µM | apparent Kd [4]: 0.376 µM

GGCGAAGUAGGAUAUACAUGAGGAUCACCCAUGUAACCUGAUGGCGUAGGUCUUCUAUGUAGAAGGGCUACGCC
apparent Kd [1]: 0.0159 µM | apparent Kd [2]: 0.0169 µM

GGCGAGUAAGGAUAUUUUAACCUACAGACGAGUGAUGGUUAAGAGAAGGUACAUGAGGAUCACCCAUGUCAUCC
apparent Kd [1]: 0.0162 µM | apparent Kd [2]: 0.0198 µM

GGCGGCGCGGGCCACCGCAGGACCAGAAGGACAUGAGGAUCACCCAUGUAGCAGAACAGGGCGGUGUAGGAUAUGGCAGGCUCG
apparent Kd [1]: 0.0249 µM | apparent Kd [2]: 0.0458 µM

GGCGUGUUAGGAUAUCGCGGCGGCGGCGUUUGUUGUUGUUGUGAGAAGGAACAUGAGGAUCACCCAUGUGCGCC
apparent Kd [1]: 0.0184 µM | apparent Kd [2]: 0.0274 µM

GGCUCAUUUACAUUAAUGUGCAGACAGGAUAUCCACGGCGGUUCCUACAUGAGGAUCACCCAUGUGGAGAAGGGUCGCUAAUGG
apparent Kd [1]: 0.0196 µM | apparent Kd [2]: 0.028 µM

GGCUCGAGGGUCUCCGCGUUCACAUGAGGAUCACCCAUGUAACAGGAUAUCGGGCCAAAGGGCAGCGAGAAGGGUUACUUGGGC
apparent Kd [1]: 0.00643 µM | apparent Kd [2]: 0.0146 µM

GGGACUUACGAGAAGGGCUACAUGAGGAUCACCCAUGUAAAUCUUCGGGUAGCAGGAUAUCGGCGGCUACAGGAGGGCCAAGUC
apparent Kd [1]: 0.0143 µM | apparent Kd [2]: 0.0907 µM

GGGAGUGGAGGGAAUAACAUGAGGAUCACCCAUGUAUGGGAGAGAAGGCAGGUUGGAGGGCGAUCUGAGGAUAUUUAGACUCUU
apparent Kd [3]: 0.0199 µM | apparent Kd [4]: 0.0135 µM

GGGAUAGGAGGAUAUGUUCUAGCUCACAUGAGGAUCACCCAUGUGGUGUCCGUUGGUAGCGCAGAAGGCUUACCUA
apparent Kd [1]: 0.792 µM | apparent Kd [2]: 0.662 µM

GGGCAACAUGAGGAUCACCCAUGUCAGGAUAUUGGGCCGGGCCCGAAAGGGCCCGGAACAAGAAGGGACAGCCC
apparent Kd [1]: 0.0235 µM | apparent Kd [2]: 0.0245 µM

GGGCUGUCAGGAUAUCUCGGGCUCGGGUAAACUCGGGCUCGGGAGAAGGGACAUGAGGAUCACCCAUGUGGCCC
apparent Kd [1]: 0.0304 µM | apparent Kd [2]: 0.033 µM

GGGCUGUCAGGAUAUGCUUCGGCUUCGGAAAUGAAGUUGAAGUAGAAGGGACAUGAGGAUCACCCAUGUGGCCC
apparent Kd [1]: 0.0289 µM | apparent Kd [2]: 0.035 µM

GGGUAAUAUCGAGGAUAUGUCUAGACACAUGAGGAUCACCCAUGUAUGUGUAUAGAAGGCGAUAUUAACAGCAUGUUACAUGGG
apparent Kd [3]: 0.291 µM | apparent Kd [4]: 0.0605 µM

GGGUACAUCGGAGGAUAUCAUGUAAAUACAUGAGGAUCACCCAUGUCGAUGGAGACACCGGAGAUUGAGAAGGCCGAUGUACCG
apparent Kd [3]: 0.643 µM | apparent Kd [4]: 0.0235 µM

GGGUACAUCGGAGGAUAUCAUGUAAAUACAUGAGGAUCACCCAUGUCGAUGGAGACAGCGGAGAUUGAGAAGGCCGAUGUACCG
apparent Kd [3]: 0.105 µM | apparent Kd [4]: 0.19 µM

GGGUACAUCGGAGGAUAUCAUGUAAAUACAUGAGGAUCACCCAUGUCGAUGGAGACGUCGGAGAUUGAGAAGGCCGAUGUACCG
apparent Kd [3]: 0.091 µM | apparent Kd [4]: 0.0078 µM

GGGUACAUCGGAGGAUAUCAUGUAAAUACAUGAGGAUCACCCAUGUCGUACGAGAGUACGGAGAUUGAGAAGGCCGAUGUACCG
apparent Kd [3]: 0.0249 µM | apparent Kd [4]: 0.0153 µM

GGGUACAUCGGAGGAUAUCAUGUGUAAACAUGAGGAUCACCCAUGUCGUACGAGAGUACGGAGAUUGAGAAGGCCGAUGUACCG
apparent Kd [3]: 0.0867 µM | apparent Kd [4]: 0.0166 µM

GGGUACAUCGUAGGAUAUCAUGUAAAUACAUGAGGAUCACCCAUGUCGAUGGAGACAUCGGAGAUUGAGAAGGCCGAUGUACCG
apparent Kd [3]: 0.206 µM | apparent Kd [4]: 0.0179 µM

GGGUACAUGGGAGGAUAUCCUCAUGAGACAUGAGGAUCACCCAUGUAUUAUAAGCCGAAAGGCAAGGAGAAGGCCCAUGUACCG
apparent Kd [3]: 0.0302 µM | apparent Kd [4]: 0.017 µM

GGGUCCAACACAGGAUAUGCUGGACUUUGUCCAGCAGAAGGGUGAAGAACAUGAGGAUCACCCAUGUGGAUCCAUAUAUUUAAU
apparent Kd [3]: 0.236 µM | apparent Kd [4]: 0.0179 µM

GGGUGAGCUCAAGGAUAUCCAAAAUGGUUACAUGAGGAUCACCCAUGUCCAGGCGAAUAAAGGCCGGAGAAGGUGAGGGCCCUC
apparent Kd [3]: 0.0602 µM | apparent Kd [4]: 0.155 µM

GGUAAAUAAAGAGUACUGUUUUGAACAUGAGGAUCACCCAUGUAGGAUAUGCGAGUUUUGAAUUUGCAGAAGGACAUUUUUAGC
apparent Kd [1]: 0.0196 µM | apparent Kd [2]: 0.0204 µM

GGUACCAACACAGGAUAUGCUAUCCUUUGGGUAGCAGAAGGGUGAAACAUGAGGAUCACCCAUGUGGUGCCACCCGGUGACGGG
apparent Kd [3]: 1.18 µM | apparent Kd [4]: 0.0892 µM

GGUACCAUCACAGGAUAUGCUUUCCGUUGGGAAGCAGAAGGGUGUAACAUGAGGAUCACCCAUGUGGUGCCCGGGCGUGAGCCC
apparent Kd [3]: 0.135 µM | apparent Kd [4]: 0.0156 µM

GGUACCAUCACAGGAUAUGCUUUCCUUUGGAAAGCAGAAGGGUGUAACAUGAGGAUCACCCAUGUGGUGCCAGGGCGUGAGCCC
apparent Kd [3]: 0.184 µM | apparent Kd [4]: 0.013 µM

GGUACUCAAAGAGUACCAAUACGAACAUGAGGAUCACCCAUGUAGGAUAUGCUACUCAAAGAGCAGCAGAAGGACAUGUGCCUA
apparent Kd [1]: 0.0177 µM | apparent Kd [2]: 0.125 µM

GGUACUCAAAGAGUACGGAGUCGAACAUGAGGAUCACCCAUGUAGGAUAUGCUAUUCUUGAAGUUGCAGAAGGACAUGUGCAGC
apparent Kd [1]: 0.0109 µM | apparent Kd [2]: 0.0111 µM

GGUACUCAAAGAGUACUUGGUCGAACAUGAGGAUCACCCAUGUAGGAUAUGCAAAGCAAGAAGUAGCAGAAGGACAUGUGCAGC
apparent Kd [1]: 0.0135 µM | apparent Kd [2]: 0.0362 µM

GGUAGAGAGCAGGAUAUCUUGGGUAAGUAUCGUAGAGAAGGGCUCACAUGAGGAUCACCCAUGUGGUCCUAGAU
apparent Kd [1]: 0.0121 µM | apparent Kd [2]: 0.0248 µM

GGUAUCGGAGGAGGAUAUGAGCGUAUCGCUGCCUCAGAAGGCCUACUGAUACAUGAGGAUCACCCAUGUUGCGGUAAUCCUACU
apparent Kd [1]: 0.283 µM | apparent Kd [2]: 0.0235 µM

GGUCCAUCAUGAGGAUAUGGCACCUUAUUGGUGCCAGAAGGCAUGUGUAUACACAUGAGGAUCACCCAUGUAAUAAAUUGGACC
apparent Kd [3]: 0.144 µM | apparent Kd [4]: 0.0222 µM

GGUCCAUUAUGAGGAUAUGGCACCUUAUUGGUGCCAGAAGGCAUGUCUUCACAUGAGGAUCACCCAUGUUAAAUAAAUUGGACC
apparent Kd [3]: 0.0163 µM | apparent Kd [4]: 0.0177 µM

GGUCCGUAACAGAAGGCCGUAACUGGUGGUGGCGGAGGAUAUGUGGGCGGCCCUUGACAACAUGAGGAUCACCCAUGUAUGUAA
apparent Kd [3]: 0.328 µM | apparent Kd [4]: 0.0306 µM

GGUCCUUCUGUUAGGAUAUGCUUUGGGCUUCCGCAGUAGAAGGAACAUGAGGAUCACCCAUGUCCGAUGCCGUA
apparent Kd [1]: 0.0653 µM | apparent Kd [2]: 0.0844 µM
